Hits are enriched below; roughly 2.1% of the tested compounds scored in any of these assays.
CRFR2-BP antag: antagonists of CRF-BP/CRF-R2 complex, primary screen, cell-based, HEK293, calcium dye fluorescence, uHTS | CRF-induced calcium fluorescence | inhibition, % at 11.8 µM | 350,000 compounds, 0.59% hits | AID 588475, 2011;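 active means inhibition of the ligand-induced calcium signal above about 50% at the single tested concentration, limit read from the data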
TRPN1 ag: zebrafish TRPN1 channel agonists, primary screen, cell-based, HEK293, calcium fluorescence. transient receptor potential cation channel N1 (TRPN1/NompC), Danio rerio. HEK293 zebrafish TRPN1-YFP, Fluo-8 calcium fluorescence; 100% = response to 87 µM carbachol. activation, % at 3 µM. 220,000 compounds, 0.18% hits;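 active means activation above its plate's cutoff, the mean activation of test wells on that plate plus 3 SD, cut at about 19% in these data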;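 further: 0% = DMSO alone and 100% = 87 µM carbachol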
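Control set: carbachol 87 µM as high control, DMSO as low control; system: HEK293 stable line with zebrafish TRPN1-YFP; read-out: % activation versus carbachol response; detection: intracellular calcium fluorescence with Fluo-8; doses: single test compound dose, 3 µM nominal, 0.3% DMSO; schedule: dye 1 h 37 °C plus 30 min RT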
CRFR2-BP ag: agonists of CRF-BP/CRF-R2 complex, primary screen, cell-based, HEK293, calcium dye fluorescence, uHTS. 350,000 compounds, 0.46% hits. calcium dye fluorescence (FLIPR); percent of saturating CRF peptide response. CRF-binding protein / CRF receptor 2 complex (human). activation, % at 13.2 µM;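 active means activation of at least 50%, plus an integration ratio under a set limit after plate pattern correction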;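 further: plate controls were neutral control wells without compound for no effect and CRF at EC100 for full effect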
VIM-2 inhibitor: VIM-2 metallo-beta-lactamase inhibitors, primary screen, biochemical, epi-absorbance readout, Pseudomonas aeruginosa enzyme; purified VIM-2, nitrocefin hydrolysis, epi-absorbance fluorescence; inhibition, % at 5.6 µM; 290,000 compounds, 0.89% hits; AID 1527, 2009;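 active means inhibition above the mean of all tested compounds plus 3 SD, cutoff set per screening run, cut at about 7.5% in these data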;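 further: red hydrolysis product quenches plate fluorescence so inhibitors raise well fluorescence; 0% = enzyme with DMSO and 100% = DMSO without enzyme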
TRPML3 ag: human TRPML3 channel agonists, primary screen, cell-based, HEK293 TRPML3-YFP, Fluo-8 calcium fluorescence, 3 µM. Mucolipin-3 (Homo sapiens), Q8TDD5. 100% = the carbachol control signal. activation, % at 3 µM. 220,000 compounds, 0.29% hits. AID 1448, 2008;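 active means activation above its plate's cutoff, the mean activation of the plate's test wells plus 3 SD, cut at about 12% in these data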;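 further: 0% = DMSO only wells and 100% = carbachol wells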
Target sequence (Q8TDD5 whole entry, looked up): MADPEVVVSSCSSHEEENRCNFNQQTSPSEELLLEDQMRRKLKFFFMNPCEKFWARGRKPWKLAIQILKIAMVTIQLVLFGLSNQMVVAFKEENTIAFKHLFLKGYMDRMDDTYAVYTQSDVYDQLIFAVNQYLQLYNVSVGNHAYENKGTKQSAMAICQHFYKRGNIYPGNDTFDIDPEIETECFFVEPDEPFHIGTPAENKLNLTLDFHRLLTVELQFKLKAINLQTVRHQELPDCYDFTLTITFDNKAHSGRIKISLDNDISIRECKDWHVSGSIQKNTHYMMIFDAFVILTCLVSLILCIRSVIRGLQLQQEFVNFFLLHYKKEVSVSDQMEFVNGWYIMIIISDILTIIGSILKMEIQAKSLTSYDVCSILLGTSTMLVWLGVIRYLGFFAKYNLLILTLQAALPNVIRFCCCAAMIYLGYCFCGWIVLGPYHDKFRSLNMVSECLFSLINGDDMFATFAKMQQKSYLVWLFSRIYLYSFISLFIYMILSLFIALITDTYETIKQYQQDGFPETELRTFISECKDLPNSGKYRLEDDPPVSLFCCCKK
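Material: TRPML3-YFP stable HEK293 cells | Dosing: One concentration, 3 µM nominal, 0.3% DMSO | Timing: 125 s total fluorescence read per well | Technique: Fluo-8 calcium dye fluorescence, ex 470-495, em 515-575 nm | Measure: Percent activation from peak-to-basal fluorescence ratio, scaled between DMSO and carbachol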
IMP-1 inhibitor: IMP-1 metallo-beta-lactamase inhibitors, primary screen, biochemical, epi-absorbance readout, Pseudomonas aeruginosa enzyme; purified IMP-1, nitrocefin hydrolysis, epi-absorbance fluorescence; metallo-beta-lactamase IMP-1 (Pseudomonas aeruginosa); inhibition, % at 5.6 µM; 290,000 compounds, 0.45% hits; AID 1556, 2009;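 active means inhibition above the mean plus 3 SD of all compounds in the same screening run, cut at about 4.5% in these data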;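 further: 0% = IMP-1 with DMSO and 100% = DMSO wells lacking enzyme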
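System: purified IMP-1; amount: IMP-1 0.2 nM before substrate addition; compound: single dose, 5.6 µM; times: 25 °C, 15 min preincubation, 25 min reaction; signal: Epi-absorbance via hydrolysed-nitrocefin quenching of white-plate fluorescence, 480/530 nm, EDTA stop; benchmarks: DMSO with and without IMP-1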
* = called active by the depositor; . = no result given.

SMILES	CRFR2-BP antag	TRPN1 ag	CRFR2-BP ag	VIM-2 inhibitor	TRPML3 ag	IMP-1 inhibitor
CCCCc1c(O)cc(C)[nH]c1=O	6.2	0.5	-1.0	-2.8	0.9	-3.0
Cc1[nH]c2ccccc2c1C1=CC(=O)C=CC1=O	15.2	.	-2.6	.	.	.
Clc1ccccc1C1=CC(c2ccco2)n2ncnc2N1 (centres undefined)	-8.0	-0.8	30.9	0.7	-0.1	-1.5
Cc1cc(C(=O)NC2CC(C)(C)Cc3c2cnn3-c2cccc(F)c2)nn1C (centres undefined)	3.6	.	-0.1	0.3	.	-1.8
Cc1ccc(SCc2cc(=O)n3ccsc3n2)c(C)c1	.	-0.4	.	-3.1	-0.8	-4.0
CN1CCCN(S(=O)(=O)c2ccc3ccccc3c2)CC1	-6.1	.	0.1	2.6	.	-2.8
O=[N+]([O-])c1cccnc1Sc1ccc(Cl)cc1	60.8*	.	-2.9	1.1	.	-3.7
O=c1[nH]c(=O)n(Cc2ccccc2)c2nc(-c3ccco3)cc(C(F)(F)F)c12	-36.0	0.4	-2.9	-3.1	-1.3	-0.9
CCOC(=O)/C(C#N)=C/C=C1\C=Cc2ccccc2N1CC	-12.8	0.9	0.0	-1.9	1.1	-2.5
O=C(O)Cc1sc(NC2CCCCC2)nc1-c1ccc(Cl)cc1	-14.5	.	0.8	0.3	.	5.3*
O=[N+]([O-])c1cccc(C=NNc2ccc3ccccc3n2)c1O	77.8*	.	-1.0	.	.	.
COc1ccc(N(CC(=O)NCc2ccco2)C(=O)CCC(=O)Nc2ccccn2)cc1	1.1	.	-0.2	-4.7	.	-2.0
O=C(ON=C1CCN(c2ccc([N+](=O)[O-])cc2)CC1)c1ccccc1	64.3*	0.1	-2.4	-2.1	-0.1	0.0
Cc1ccc(NC(=O)c2cc(NC(=O)/C=C\C(=O)O)ccc2N2CCCCC2)cc1	95.4*	.	0.3	-0.5	.	-1.7
CC(C)Cn1c(-c2ccc(F)cc2)n[nH]c1=S	-7.4	-1.0	-0.7	3.7	-0.4	-0.2
Cc1cc(C(F)(F)F)c2c(=O)[nH]c(=O)n(Cc3ccccc3)c2n1	-13.5	-1.5	-1.0	2.6	-1.3	7.3*
CCCc1cc(NCCCN2CCOCC2)n2c(nc3ccccc32)c1C#N	9.4	0.0	-0.9	8.0*	0.8	-0.3
COc1ccc(CNC(=O)c2sc(=S)n(-c3ccc(OC)cc3)c2N)cc1	66.5*	-0.3	-0.9	2.7	-0.2	-1.3
Cc1cccc(-n2c(C)cc(/C=C3\C(=N)N4N=C(CC(C)C)SC4=NC3=O)c2C)c1	-59.2	0.7	70.9*	-1.9	0.8	-3.2
CCn1c(SCC(=O)N2CCC(C)CC2)nc2c(c1=O)SC(C)C2 (centres undefined)	7.0	.	-2.5	2.5	.	-0.2
CCOc1ccc(S(=O)(=O)Nc2cccnc2)cc1	52.9*	1.2	-1.4	-0.7	0.8	-0.7
COC(=O)c1cc(NC(=O)c2ccccc2)c(=O)oc1/C=C/Nc1ccc(Oc2ccccc2)cc1	-167.3	4.0	138.0*	-1.2	2.3	-2.7
O=C(NCCc1ccc(Cl)cc1)c1ccc(CS(=O)Cc2ccc(Cl)cc2)o1 (centres undefined)	1.5	.	-0.5	-0.2	.	-0.9
Cn1cc(C2=C(c3ccc(Cl)cc3Cl)C(=O)NC2=O)c2ccccc21	-156.3	.	144.2*	2.7	.	4.9*
O=C(COC(=O)C1CCCCC1)Nc1cccc(Br)c1	-3.1	.	0.8	.	.	.
N#CC(C(=O)NCc1ccccc1)c1nc2ccccc2nc1N1CCCC1 (centres undefined)	-40.1	-0.7	34.3	0.3	-0.9	8.2*
Cc1cc(OC(=O)c2ccco2)c2c(C)cc(=O)oc2c1	5.3	-0.5	-0.3	-2.0	0.5	-4.0
Cc1ccc(C)c(CNC(=O)Nc2ccccc2)c1	12.4	.	-0.2	0.7	.	-2.6
